This is a sample that favours compounds with a hit; in the whole collection about 1.7% have one here.
Rpn11 block: Rpn11 (human) deubiquitinase inhibition | human 26S proteasome, Ub4-pepOG fluorescence polarization; 20S core pre-blocked with epoxomicin | calls only at 20 µM | 0.59% of 360,000 active;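 active means inhibition at 20 µM, scaled to each plate's controls, above about 33%, limit read from the data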
CSN inh: blocks human CSN-mediated cullin deneddylation; Q92905; Purified CSN, SCF-Nedd8-OG deneddylation, fluorescence polarization; inhibition, % at 12.5 µM; 0.38% of 360,000 active; AID 651999;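 active means pattern-corrected inhibition above about 35%, with an unprinted fluorescence ratio check between 0.5 and 1.5, limit read from the data, passing the limit was not always enough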;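 further: 0% = enzyme with substrate and 100% = substrate without enzyme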
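Assay system: purified human Csn5 enzyme expressed in HEK293T cells; Input: 0.24 nM Csn5 enzyme, final concentration; Reagent: 10 nM SCFSkp2-Nedd8OG; Compound dosing: 12.5 µM single point; Times: reaction 90 min, room temperature; Technique: fluorescence polarization readout.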
IDE inh: cellular human IDE inhibition | P14735 | HEK cells, FAbetaB cleavage, fluorescence polarization | inhibition, % at 5.59 µM | 0.41% of 320,000 active | AID 434962;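 active means percent inhibition above the average of all tested compounds plus 3 SD, set per screening campaign, cut at about 16% in these data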;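 further: IDE supplied by intact live HEK cells; FP after avidin binding of uncleaved biotin substrate so inhibition keeps polarization high; 0% = DMSO wells and 100% = 60 µM reference IDE inhibitor Ii1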
HNF4A DNA FP: change in binding of human HNF4 alpha to DNA; P41235; HNF4a-FITC DNA binding, fluorescence polarization, 1 h; activity change, % at 10 µM; 0.3% of 360,000 active; AID 1224865; in the data active means activity change above about 30%, passing the limit was not always enough
TPT1 inhibitor: C. albicans TPT1 enzyme inhibition. recombinant caTPT1, FP RNA substrate dephosphorylation. inhibition, % at 5 µM. 0.81% of 300,000 active;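 active means inhibition above the mean of all tested compounds plus 3 SD, set per screening campaign, cut at about 24% in these data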;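 further: plate controls were DMSO alone for no effect and ferristatin control at 100 nM for full effect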
IDE act: activators of human insulin-degrading enzyme in cells | HEK cells, FAbeta-B cleavage, fluorescence polarization; 0% vehicle, 100% cell-free pure enzyme wells | activation, % at 5.96 µM | P14735 | AID 493087 | 0.073% of 340,000 active;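 active means activation above the mean of all tested compounds plus 3 SD, set per screening campaign, cut at about 17% in these data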
Rpn11 inh conf: confirmation of human proteasome Rpn11 inhibitors; shares compounds with Rpn11 block; purified human 26S proteasome, Ub4-pepOG fluorescence polarization; proteasome pretreated with epoxomicin; inhibition, % at 20 µM; 29% of 1,900 active; AID 602318
MMP-2 counter: counter-screen for RPN11 inhibitors: inhibition of human MMP-2; inhibition, % at 20 µM; shares compounds with Rpn11 block; 4% of 1,900 active; recombinant MMP-2, FRET peptide cleavage fluorescence;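 further: human MMP-2 activated beforehand with APMA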
Thrombin FP: thrombin (bovine) inhibition counter-screen | shares compounds with Rpn11 block | bovine thrombin cleavage of Ub4-pepOG, fluorescence polarization | inhibition, % at 20 µM | 13% of 1,900 active | AID 602333;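 active means mean inhibition at least 40% at 20 µM, or signal 3 deviations below plate average, so some actives read negative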;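 further: plate controls were thrombin with DMSO for no effect and buffer wells lacking thrombin for full effect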
The depositor's hits bear a star. Unless noted, no stated cut-off is given here; in the data, active means inhibition above about 40%; inactive means the rest.

What do the screens show for `CC(C)CNC(=O)[C@H](Cc1ccccc1)NC(=O)c1ccco1`?
Rpn11 block: inactive; CSN inh: 5; IDE inh: -9; HNF4A DNA FP: -2; TPT1 inhibitor: 1; IDE act: 2

What do the screens show for `COc1cc([N+](=O)[O-])ccc1-c1ccc(/C=N/NC(=O)OC(C)(C)C)o1`?
CSN inh: 5; IDE inh: 2; HNF4A DNA FP: 20; TPT1 inhibitor: 18; IDE act: 2

How did CCOC(=O)C(C(=O)OCC)c1c([N+](=O)[O-])c(=O)n2c3c(cccc13)CCC2 do in these assays?
Rpn11 block: inactive; CSN inh: -4; IDE inh: 1; HNF4A DNA FP: -2; TPT1 inhibitor: -3; IDE act: 2

What do the screens show for `Cc1ccc(S(=O)(=O)Nc2ccccc2-c2ccccc2)cc1`?
Rpn11 block: active; CSN inh: -4; IDE inh: 1; HNF4A DNA FP: -4; TPT1 inhibitor: -1; IDE act: 2; Rpn11 inh conf: -25; MMP-2 counter: 13; Thrombin FP: -14

What do the screens show for `O=C(C(c1ccccc1)c1ccccc1)N1CCN(c2ccccn2)CC1`?
Rpn11 block: inactive; CSN inh: -7; IDE inh: 10; HNF4A DNA FP: 0; TPT1 inhibitor: -3; IDE act: -8

What do the screens show for `Cc1ccc(-c2nc(CN3CCCCC3CCN3CCCC3=O)c(C)o2)o1` (configuration not stated)?
Rpn11 block: active; CSN inh: -5; IDE inh: -2; HNF4A DNA FP: 15; TPT1 inhibitor: 1; IDE act: 3; Rpn11 inh conf: 18; MMP-2 counter: 5; Thrombin FP: 16

Results for Cc1cc(C)c2nc(/N=C(\N)NC(=O)Nc3ccccc3)nc(C)c2c1 ?
Rpn11 block: active; CSN inh: 8; IDE inh: -5; HNF4A DNA FP: 6; TPT1 inhibitor: -3; IDE act: 4; Rpn11 inh conf: 15; MMP-2 counter: 28; Thrombin FP: -8

How did CSCCC(NC(=O)c1ccco1)C(=O)OC(C)C(=O)NC(=O)NC1CCCCC1 (configuration not stated) do in these assays?
Rpn11 block: active; CSN inh: -2; IDE inh: 5; HNF4A DNA FP: -42; TPT1 inhibitor: 0; IDE act: 4; Rpn11 inh conf: -3; MMP-2 counter: 6; Thrombin FP: 0

Results for C#CCOc1ccc(C2C(C#N)=C(N)Oc3cc(O)ccc32)cc1 (configuration not stated) ?
Rpn11 block: active; CSN inh: 6; IDE inh: -4; HNF4A DNA FP: 24; TPT1 inhibitor: 8; IDE act: -10; Rpn11 inh conf: 4; MMP-2 counter: -28; Thrombin FP: -32

How did COc1ccc(CCNC(=O)CSc2ccc(-c3ccccc3)nn2)cc1OC do in these assays?
Rpn11 block: inactive; CSN inh: 3; IDE inh: 4; HNF4A DNA FP: -2; TPT1 inhibitor: 4; IDE act: 6

What do the screens show for `C=C(C)CN(CC)C(=O)CN1C(=O)NC2(CCc3ccccc32)C1=O` (configuration not stated)?
Rpn11 block: inactive; CSN inh: 0; IDE inh: -1; HNF4A DNA FP: 1; TPT1 inhibitor: -1; IDE act: 4

Results for O=C(NC1CCCCC1)C(c1ccnc2ccccc12)n1c(=O)c(-c2ccco2)nc2ccccc21 (configuration not stated) ?
CSN inh: 15; HNF4A DNA FP: 30
